In ChEMBL document CHEMBL1212775, “A novel class of meso-tetrakis-porphyrin derivatives exhibits potent activities against hepatitis C virus genotype 1b replicons in vitro” (Antimicrob Agents Chemother, 2010):
The source made the active and inactive calls. No cut-off for these calls is given here.

Legend:
Hepatitis C virus [1] = assay: Antiviral activity against Hepatitis C virus genotype 1b Con1 infected in human Huh-luc/neo-ET replicon cells assessed as inhibition of viral rebound dosed at 1 uM incubated for 9 days followed by compound removal and reintroduction of 250 ug/ml G418 measured after 15 days post compound withdrawal; format: functional, organism-based; settings: Hepacivirus hominis
How it was run: (§1)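 In a separate run, Huh-luc/neo-ET replicon cells were treated for 9 days without G418. Drug was then withdrawn and cells were kept for a 15-day rebound period under G418 selection. Surviving cells were scored as the fraction of the population that outlasted selection.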

Hepatitis C virus [2] = assay: Antiviral activity against Hepatitis C virus genotype 1b Con1 infected in human Huh-luc/neo-ET replicon cells assessed as inhibition of viral rebound dosed at 300 nM incubated for 9 days followed by compound removal and reintroduction of 250 ug/ml G418 measured after 15 days post compound withdrawal; format: functional, organism-based; settings: Hepacivirus hominis; how it was run: as §1
[3] = Cytotoxicity against human Huh-7 cells by luminescence based cell viability assay
Hepatitis C virus [4] = assay: Antiviral activity against Hepatitis C virus genotype 1b Con1 infected in human Huh-luc/neo-ET replicon cells assessed as viral replicon survival dosed at 300 nM incubated for 9 days followed by compound removal and reintroduction of 250 ug/ml G418 measured after 15 days post compound withdrawal; format: functional, Hepacivirus hominis; how it was run: as §1
Hepatitis C virus [5] = assay: Antiviral activity against Hepatitis C virus genotype 1b Con1 infected in human Huh-luc/neo-ET replicon cells assessed as reduction of replicon luciferase signal after 72 hrs by luciferase reporter assay in presence of 5% fetal bovine serum; format: functional, organism-based, Hepacivirus hominis
How it was run: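 Huh-luc/neo-ET cells without G418, incubated with serially diluted compounds in medium containing 5%, 10%, 20% or 40% (vol/vol) FBS. Firefly luciferase read after 72 h. EC50 from dose-effect curves. The 0% value is a theoretical EC50 extrapolated from the plot of EC50 versus serum level. Means ± SD of three independent experiments.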

[6] = test system: Human immunodeficiency virus 1; assay: Antiviral activity against Human immunodeficiency virus 1 3B virus infected in human MT2 cells assessed as inhibition of virus-induced cytopathic effect by colorimetry; format: functional, organism-based
How it was run: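 MT-2 cells, 1 × 10^3 per well in triplicate, infected with HIV-1 IIIB at 0.1 TCID50/cell and cultured with compounds. Viral CPE quantified by MTT colorimetry after 5 days to estimate EC50.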

[7] = Cytotoxicity against human HuH7 cells by luminescence based cell viability assay; set-up: species or system Huh-7
How it was run: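 Exponentially growing Huh-7 cells seeded at 1 × 10^4 per well and incubated with compounds for 3 days. Viability read by CellTiter-Glo luminescence, used for dark compounds that interfere with methylene blue absorbance at 595 nm. CC50 derived.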

Hepatitis C virus [8] = assay: Antiviral activity against Hepatitis C virus genotype 1b Con1 infected in human Huh-luc/neo-ET replicon cells assessed as reduction in viral RNA level after 48 hrs by RT-PCR; format: functional, organism-based, Hepacivirus hominis
How it was run: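 Cells seeded at 1 × 10^5 per well and treated with DMSO or compound up to 250 nM for 24, 48 or 72 h. Total RNA diluted to 50 ng/μl. Replicon RNA (5′ UTR) measured in triplicate by one-step qRT-PCR, normalized to β-actin mRNA, and expressed as percent of mock control. Three independent repeats.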

CCRF-CEM = assay: Mitochondrial DNA toxicity in human CEM cells; format: cell-based
How it was run: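 CEM cell lysates slot-blotted and hybridized with an mtDNA-specific probe, then reprobed with an Alu probe as internal control. Bands quantified by autoradiography and densitometry.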

Hepatitis C virus [9] = assay: Antiviral activity against Hepatitis C virus genotype 1b Con1 infected in human Huh-luc/neo-ET replicon cells assessed as inhibition of viral rebound dosed at 300 nM incubated for 12 days followed by compound removal and reintroduction of 250 ug/ml G418 measured after 9 days post compound withdrawal; format: functional, organism-based; settings: Hepacivirus hominis
How it was run: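 Huh-luc/neo-ET cells were seeded at 2 × 10^5 per well and kept without G418 for 12 days with DMSO or up to 1 μM drug. Cells were split every 3 days, with medium and drug renewed. Drug was then removed and 250 μg/ml G418 added for 12 more days, sampling at confluence. HCV 5′UTR RNA was measured by one-step qRT-PCR, normalised to β-actin and expressed relative to mock. Viability was read by CellTiter-Glo as % of mock.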

O=C(O)c1cc(C(=O)O)cc(-c2ccc(-c3c4nc(c(-c5ccc(-c6cc(C(=O)O)cc(C(=O)O)c6)cc5)c5ccc([nH]5)c(-c5ccc(-c6cc(C(=O)O)cc(C(=O)O)c6)cc5)c5ccc([nH]5)c(-c5ccc(-c6cc(C(=O)O)cc(C(=O)O)c6)cc5)c5nc3C=C5)C=C4)cc2)c1
inhibition (Hepatitis C virus [1]): Active
inhibition (Hepatitis C virus [2]): Active
CC50 [3]: > 50 µM
Survival (Hepatitis C virus [4]): 0.4%
EC50 (Hepatitis C virus [5]): 0.013 µM
EC50 [6]: 3.67 µM
CC50 [7]: > 50 µM
EC50 (Hepatitis C virus [8]): 0.0362 µM
inhibition (Hepatitis C virus [8]; Hepacivirus hominis): Dose-dependent effect
IC50 (CCRF-CEM): > 50 µM
inhibition (Hepatitis C virus [9]): Active
